Positions of bridges follow the written chain, without caps; N, C: chain ends. Non-standard residues stand in square brackets, D forms with d. Residues, ends and D or L forms follow the SMILES beside them. *: point of attachment. 6FAM = O=C1OC2(c3ccc(O)cc3Oc3cc(O)ccc32)c2cc(C(=O)*)ccc21; PEG3 = NCCOCCOCCOCCC(=O)O
Experiment: Lysate degradation assay
Assay type: in vitro ADME, mouse
Settings: for time for 90% degradation of the peptide: Baf/BCR-ABL cell lysate, 3 mg mL^-1 protein, 2 μM peptide, 37 °C, CE-LIF; for half-life at 2 μM: mouse, Baf/BCR-ABL cell lysate (cytosolic), pH 7.4
In short: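 Mouse B-cell lymphoma Baf/BCR-ABL cells washed and resuspended in cold ECB (pH 7.4), then lysed by three cycles of liquid nitrogen (1 min) and 37 °C thaw; supernatant kept after 14,000 × g, 4 °C, 5 min. Peptide at 2 μM in lysate (3 mg mL−1 protein), 37 °C, triplicate. Timed aliquots quenched with HCl (100 mM final) and 95 °C for 4 min. Intact fraction = intact-peak area / total peak area.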

Structure (SMILES): CC[C@H](C)[C@H](NC(=O)[C@H](C)NC(=O)[C@H](CCC(=O)O)NC(=O)[C@H](CCCCNC(=O)c1ccc2c(c1)C1(OC2=O)c2ccc(O)cc2Oc2cc(O)ccc21)NC(=O)CCOCCOCCOCCNC(=O)CCOCCOCCOCCNC(=O)[C@H](CCCNC(=N)N)NC(=O)CNC(=O)[C@H]1CCCN1C(=O)[C@@H](N)Cc1c[nH]c2ccccc12)C(=O)N[C@@H](Cc1ccc(O)cc1)C(=O)N[C@@H](C)C(=O)N[C@@H](C)C(=O)N1CCC[C@H]1C(=O)N[C@@H](Cc1ccccc1)C(=O)N[C@@H](C)C(=O)N[C@@H](CCCCN)C(=O)N[C@@H](CCCCN)C(=O)N[C@@H](CCCCN)C(N)=O [Peptide 2] (H-W[dP]GR[PEG3][PEG3]K(6FAM)EAIYAAPFAKKK-NH2; N-terminus assumed)
- time for 90% degradation of the peptide: ≤ 10 min
- increase in half-life over the control peptide (Baf/BCR-ABL cytosolic lysate): ~10 fold
- half-life at 2 μM: 4.8 ± 0.4 min

Structure (SMILES): CC[C@H](C)[C@H](NC(=O)[C@H](C)NC(=O)[C@H](CCC(=O)O)NC(=O)[C@H](CCCCNC(=O)c1ccc2c(c1)C1(OC2=O)c2ccc(O)cc2Oc2cc(O)ccc21)NC(=O)CCOCCOCCOCCNC(=O)CCOCCOCCOCCNC(=O)[C@@H]1CSCC(=O)N[C@@H](Cc2c[nH]c3ccccc23)C(=O)N2CCC[C@@H]2C(=O)NCC(=O)N[C@@H](CCCNC(=N)N)C(=O)N1)C(=O)N[C@@H](Cc1ccc(O)cc1)C(=O)N[C@@H](C)C(=O)N[C@@H](C)C(=O)N1CCC[C@H]1C(=O)N[C@@H](Cc1ccccc1)C(=O)N[C@@H](C)C(=O)N[C@@H](CCCCN)C(=O)N[C@@H](CCCCN)C(=O)N[C@@H](CCCCN)C(N)=O [Peptide 4] ({CH2CO}-W[dP]GRC[PEG3][PEG3]K(6FAM)EAIYAAPFAKKK-NH2; thioether N-5)
- time for 90% degradation of the peptide: 25 min
- half-life at 2 μM: 9.2 ± 1.2 min

— publication PMC3752283 (The Analyst, 2013)
